Consider 8 compounds from PMC2233745 (The Journal of General Physiology, 2001).

Residue numbers refer to the chain shown, from its start. Like-named read-outs stand apart in the source and are kept apart here. Ends that are not written are not given here.

Series [1] relates to PDE activity in GH4C1 cells. In words: Effect of PDE inhibitors on forskolin-induced Ca2+ influx in GH4C1 cells. In kind it is cell-based, rat. The note with it: Δ61–90/C460W/E583M channels, 10 μM forskolin, 1 μM nimodipine.
In series [2] the test system is PDE activity in HEK-293 cells. As to the kind of experiment: Effects of PDE inhibitors on forskolin-induced Ca2+ influx in HEK-293 cells. The format is cell-based, human. The note with it: C460W/E583M channels, 1 μM forskolin, IBMX 10 or 100 μM, RO-20-1724 10 μM.
In another series the test system is HEK-293 cells. In words: Equilibration of PDE inhibitors across the plasma membrane. In kind it is cell-based, human. The note with it: data not shown.
Series [3] deals with T1, Δ61–90/C460W/E583M rat olfactory CNG channel (Rattus norvegicus, UniProt Q00195, C460W/DEL61-90/E583M).
T1 sequence (Q00195 with tags, fused parts or gaps DEL61-90/C460W/E583M): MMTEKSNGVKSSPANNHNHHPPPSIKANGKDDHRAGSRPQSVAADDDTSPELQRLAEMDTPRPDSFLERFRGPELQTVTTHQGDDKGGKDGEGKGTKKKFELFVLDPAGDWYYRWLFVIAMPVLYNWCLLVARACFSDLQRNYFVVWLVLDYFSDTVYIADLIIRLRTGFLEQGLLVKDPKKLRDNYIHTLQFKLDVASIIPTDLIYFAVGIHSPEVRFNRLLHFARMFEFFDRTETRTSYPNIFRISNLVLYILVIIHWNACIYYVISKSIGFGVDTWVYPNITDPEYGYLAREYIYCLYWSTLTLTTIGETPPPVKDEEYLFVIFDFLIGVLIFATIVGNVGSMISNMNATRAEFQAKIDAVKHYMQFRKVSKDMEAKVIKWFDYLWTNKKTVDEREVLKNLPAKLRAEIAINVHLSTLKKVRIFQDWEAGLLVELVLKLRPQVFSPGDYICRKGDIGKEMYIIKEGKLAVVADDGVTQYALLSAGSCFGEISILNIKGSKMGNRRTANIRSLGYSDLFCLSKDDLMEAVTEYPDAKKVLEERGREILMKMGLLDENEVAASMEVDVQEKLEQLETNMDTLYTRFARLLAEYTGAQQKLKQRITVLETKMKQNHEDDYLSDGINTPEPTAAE
As to the kind of experiment: Excised inside-out patch recording, Δ61–90/C460W/E583M CNG channel. To be noted: Δ61-90/C460W/E583M channel, mean ± SD of three experiments; for EC50: read-out: K1/2 (concentration that gives half-maximal current). In kind it is biochemical.

In series [4] the target is T2, C460W/E583M rat olfactory CNG channel (Rattus norvegicus, UniProt Q00195, C460W/E583M).
T2 sequence (Q00195 1-664 C460W/E583M): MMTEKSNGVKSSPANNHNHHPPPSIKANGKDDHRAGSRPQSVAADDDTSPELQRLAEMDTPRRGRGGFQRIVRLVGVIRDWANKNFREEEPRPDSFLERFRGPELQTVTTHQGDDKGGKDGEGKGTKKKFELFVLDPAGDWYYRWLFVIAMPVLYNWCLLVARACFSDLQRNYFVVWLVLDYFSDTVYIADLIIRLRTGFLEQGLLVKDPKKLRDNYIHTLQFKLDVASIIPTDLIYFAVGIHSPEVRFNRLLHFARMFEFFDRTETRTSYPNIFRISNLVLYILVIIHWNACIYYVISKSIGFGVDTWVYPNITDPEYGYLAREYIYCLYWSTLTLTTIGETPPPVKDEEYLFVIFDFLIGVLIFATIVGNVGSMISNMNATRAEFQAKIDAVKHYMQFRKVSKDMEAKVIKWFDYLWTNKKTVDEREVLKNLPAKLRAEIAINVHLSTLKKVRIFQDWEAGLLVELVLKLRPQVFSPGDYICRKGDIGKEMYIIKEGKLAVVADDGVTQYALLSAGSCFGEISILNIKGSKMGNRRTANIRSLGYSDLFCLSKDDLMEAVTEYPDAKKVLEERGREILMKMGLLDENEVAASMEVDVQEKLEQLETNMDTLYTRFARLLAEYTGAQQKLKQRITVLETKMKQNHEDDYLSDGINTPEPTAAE
In words: Excised inside-out patch recording, C460W/E583M CNG channel. In kind it is biochemical. The note with it: for N (Hill coefficient): mean ± SD of three experiments.

Series [5] addresses T3, WT rat olfactory CNG channel α subunit (Rattus norvegicus, UniProt Q00195).
T3 sequence (Q00195 1-664): T2 sequence (Q00195 1-664 C460W/E583M) with W460C, M583E
In words: Excised inside-out patch recording, WT CNG channel. The format is biochemical. The note with it: for N (Hill coefficient): mean ± SD of three experiments.

The target in series [6] is T4, E583M rat olfactory CNG channel (Rattus norvegicus, UniProt Q00195, E583M).
T4 sequence (Q00195 1-664 E583M): T2 sequence (Q00195 1-664 C460W/E583M) with W460C
In words: Excised inside-out patch recording, E583M CNG channel. In kind it is biochemical. To be noted: for N (Hill coefficient): mean ± SD of three experiments.

The test system of series [7] is HEK-293 and C6–2B glioma cells. To be noted: ref Rich et al. 2000, cited from earlier work.
Series [8] concerns HEK-293 cells expressing CNG channels. In words: Forskolin-induced Ca2+ influx through expressed CNG channels in HEK-293 cells. In kind it is cell-based, human. The note with it: for forskolin concentration at which delay and rate of Ca2+ influx saturate: 100 μM IBMX. The method in brief:
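HEK-293 cells were infected with channel-encoding adenovirus (MOI 10) and detached at 24 h with PBS/0.03% EDTA. They were loaded at room temperature for 30–40 min with 4 μM fura-2/AM and 0.02% pluronic F-127, then resuspended in HEPES-buffered saline with 1 mM CaCl2, pH 7.4, and stirred in a cuvette. 100 μM IBMX was added at 0 s and forskolin at 180 s. ΔF/F0 was read at ex 380/em 510 nm; n = 4 batches.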

Series [9] deals with GH4C1 cells expressing C460W/E583M channels. As to the kind of experiment: AC activator-induced Ca2+ influx in GH4C1 cells expressing C460W/E583M channels. The format is cell-based, rat. The note with it: after vehicle or 100 μM IBMX. Put shortly: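 Rat GH4C1 cells kept in Ham's F-10 (15% horse serum, 2.5% FBS, pH 6.8, 37°C), adenovirus-infected (MOI 50), assayed within 12 h of harvest at 48 h post-infection. Loaded 70 min with 4 μM fura-2/AM at room temperature, then washed. Read in pH 7.4 saline (1 mM CaCl2) at ex 380/em 510 nm as ΔF/F0. Nimodipine 1 μM at time zero; IBMX/vehicle at 60 s; agonist afterwards.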

Series [10] concerns voltage-gated Ca2+ channels. As to the kind of experiment: Block of Ca2+ influx through voltage-gated Ca2+ channels in GH4C1 cells. To be noted: 1 μM nimodipine, membrane depolarization in 24 mM external KCl, data not shown. In kind it is cell-based, rat.
The mark [11] stands for this setting: read-out: K1/2 (concentration that gives half-maximal current), +50 mV, mean ± SD of three experiments.
Setting [12] is: read-out: K1/2 (concentration that gives half-maximal current), −50 mV, mean ± SD of three experiments.
[13] abbreviates: read-out: K1/2, +50 mV, experiment shown in Fig. 2.

On to `COCc1nc2c([nH]1)c(=O)n(C)c(=O)n2CC(C)C` [8-methoxymethyl-IBMX], for which the “effect on PDE activity / forskolin-induced Ca2+ influx” value in series [1] is listed as “significantly inhibited PDE activity”.

Consider `CCOC(=O)c1cnc2c(cnn2CC)c1NN=C(C)C` [Etazolate], for which, in series [2], the “effect on forskolin-induced Ca2+ influx” value is reported as “significantly increased the forskolin-induced Ca^2+ influx”.

In the case of `CCCCOc1cc(CC2CNC(=O)N2)ccc1OC` (stereo not drawn) [RO-20-1724, 4-(3-butoxy-4-methoxybenzyl)-2-imidazolidinone], the “effect on forskolin-induced Ca2+ influx” value in series [2] is listed as “significant forskolin-induced Ca^2+ influx was observed”. For the same compound, the “time to complete equilibration across the plasma membrane” value in the series on HEK-293 cells is given as less than 180 s. The “effect on PDE activity / forskolin-induced Ca2+ influx” value in series [1] is “also inhibited PDE activity”.

In the case of `COc1ccc(C2CNC(=O)C2)cc1OC1CCCC1` (stereo not drawn) [Rolipram], the “effect on forskolin-induced Ca2+ influx” value in [2] is reported as “significantly increased the forskolin-induced Ca^2+ influx”. For the same compound, in the series on HEK-293 cells, the “time to complete equilibration across the plasma membrane” value is less than 180 s. In [1], the “effect on PDE activity / forskolin-induced Ca2+ influx” value is listed as “also inhibited PDE activity”.

In the case of `Nc1nc2c(ncn2[C@@H]2O[C@@H]3COP(=O)(O)O[C@H]3[C@H]2O)c(=O)[nH]1` [cGMP], the EC50 in series [3] (+50 mV) is 36 ± 4 µM; in series [3] (−50 mV) it was 16 ± 1 µM; in series [4] (setting [11]), 12 ± 2 µM; in series [4] (setting [12]) it was 6.2 ± 1 µM; in series [4] (setting [13]), 11 µM; in series [5] (setting [11]), 1.6 ± 0.1 µM. Moreover, the EC50 worked out at 1.3 ± 0.4 µM in series [5] (setting [12]), 28 ± 2 µM in [6] (setting [11]), 32 ± 4 µM in [6] (setting [12]) and 25 µM in series [6] (setting [13]). For the same compound, the “N (Hill coefficient)” value in series [3] (+50 mV) is recorded as 1.8 ± 0.2; in [3] (−50 mV), 2.6 ± 0.2; in series [4] (+50 mV) it was 2.8 ± 0.3; in series [4] (−50 mV), 2.7 ± 0.1; in [5] (+50 mV), 2.3 ± 0.1; in series [5] (−50 mV) it was 2.5 ± 0.4. Further, the entries for the “N (Hill coefficient)” value in series [6] (+50 mV) and in series [6] (−50 mV) were 2.4 ± 0.2 and 1.9 ± 0.2, respectively.

`C=C[C@@]1(C)CC(=O)[C@]2(O)[C@@]3(C)[C@@H](O)CCC(C)(C)[C@@H]3[C@H](O)[C@H](OC(C)=O)[C@@]2(C)O1` [forskolin]: the “forskolin-induced increase in cAMP concentration measured using CNG channels” value in series [7] (local cAMP near the plasma membrane) is more than 25 µM. Further, the “forskolin-induced increase in cAMP concentration averaged throughout the accessible cell volume” value in series [7] is 1 to 2 µM. Also, the “forskolin concentration at which delay and rate of Ca2+ influx saturate” value was 5 µM in series [8] (HEK-293 cells expressing C460W/E583M channel), 20 µM in [8] (HEK-293 cells expressing E583M channel), more than 50 µM in series [8] (HEK-293 cells expressing WT channel) and 20 µM in [8] (HEK-293 cells expressing Δ61–90/C460W/E583M channel). For the same compound, the “cAMP accumulation and Ca2+ influx after addition” value in series [9] (10 μM forskolin) was “caused additional cAMP accumulation and Ca^2+ influx”.

With `COCCOC(=O)C1=C(C)NC(C)=C(C(=O)OC(C)C)C1c1cccc([N+](=O)[O-])c1` (stereo not drawn) [nimodipine], in [10], the “block of Ca2+ influx through voltage-gated Ca2+ channels” value was “sufficient to block Ca^2+ influx through voltage-gated Ca^2+ channels”. Besides, in [8] (1 μM nimodipine, HEK-293 cells, data not shown), the “effect on forskolin or pCPT-cGMP induced Ca2+ influx through CNG channels” value is recorded as “did not alter”.

Turning to “vasoactive intestinal peptide (HSDAVFTDNYTRLRKQMAVKKYLNSILN; ends and bridges not checked; UniProt P01282 125-152, looked up) [VIP]”, the “cAMP accumulation and Ca2+ influx after addition” value in series [9] (100 nM VIP) was “caused additional cAMP accumulation and Ca^2+ influx”.
